Results reported in ChEMBL document CHEMBL1150592, “New antimicrobial cycloartane triterpenes from Acalypha communis” (2002).
Converted amounts (≈) assume the structure as drawn. The source made the active and inactive calls. The rule behind the calls is not given here.

Legend:
Staphylococcus aureus [1] = experiment: Antimicrobial activity against Staphylococcus aureus Smith infected in CD1 mouse after 7 days; type: functional; conditions: 168 h
In short: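 Female CD-1 mice (20 ± 2 g) infected intraperitoneally with bacteria in broth or ~5% mucin, inoculum lethal to 95–100% of untreated mice within 48 h. Single dose given 0.5 h post-infection. Seven-day survival from three or four tests (five dose levels, five mice per level) pooled; ED50 by probit analysis.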

Enterococcus faecium = experiment: Antimicrobial activity against vancomycin-resistant Enterococcus faecium 379 after 18 to 20 hrs by standard broth microdilution method; type: functional
In short: (§1)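 Broth microdilution: 5 μL overnight culture (1 × 10⁷ to 5 × 10⁷ CFU/ml) added to 0.1 mL broth containing drug at 0.03–128 μg/mL. Incubated 18–20 h at 37 °C. MIC = lowest concentration preventing visual turbidity. Strains from an in-house laboratory collection.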

Staphylococcus aureus [2] = experiment: Antimicrobial activity against Staphylococcus aureus Smith infected in CD1 mouse at 64 mg/kg after 7 days; type: functional, organism-based; parameters: dose 64 mg/kg
In short: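 Female CD-1 mice weighing 20 ± 2 g were infected intraperitoneally with bacteria suspended in broth or in about 5% mucin, at an inoculum lethal to 95–100% of untreated mice within 48 h. A single drug dose was given 0.5 h after infection. Survival was scored at day 7, using five animals per dose level and three or four separate tests pooled.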

Staphylococcus aureus [3] = experiment: Antimicrobial activity against methicillin-resistant Staphylococcus aureus 310 after 18 to 20 hrs by standard broth microdilution method; type: functional; in short: as §1
Staphylococcus aureus [4] = experiment: Antimicrobial activity against Staphylococcus aureus 375 after 18 to 20 hrs by standard broth microdilution method; type: functional
In short: (§2)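 Broth microdilution in polystyrene plates. Each well held 0.1 mL of broth medium with drug at 0.03–128 μg/mL and received 5 μL of overnight broth culture adjusted to 1 × 10⁷ to 5 × 10⁷ CFU/ml. Plates were incubated 18–20 h at 37 °C. MIC was the lowest concentration with no visible turbidity. Strains came from a laboratory collection.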

Bacillus subtilis = experiment: Antimicrobial activity against Bacillus subtilis PY79 after 18 to 20 hrs by standard broth microdilution method; type: functional; in short: as §2
Escherichia coli = experiment: Antimicrobial activity against Escherichia coli imp 389 after 18 to 20 hrs by standard broth microdilution method; type: functional; in short: as §2

Row | Structure (SMILES) | ED50 (Staphylococcus aureus [1]) [mg/kg] | MIC (Enterococcus faecium) [µg/mL] | ED50 (Staphylococcus aureus [2]) | MIC (Staphylococcus aureus [3]) [µg/mL] | MIC (Staphylococcus aureus [4]) [µg/mL] | MIC (Bacillus subtilis) [µg/mL] | MIC (Escherichia coli) [µg/mL]
1 | CN[C@H](CC(C)C)C(=O)N[C@H]1C(=O)N[C@@H](CC(N)=O)C(=O)N[C@H]2C(=O)N[C@H]3C(=O)N[C@H](C(=O)N[C@H](C(=O)O)c4cc(O)cc(O)c4-c4cc3ccc4O)[C@H](O)c3ccc(c(Cl)c3)Oc3cc2cc(c3O[C@@H]2O[C@H](CO)[C@@H](O)[C@H](O)[C@H]2O[C@H]2C[C@](C)(N)[C@H](O)[C@H](C)O2)Oc2ccc(cc2Cl)[C@H]1O [VANCOMYCIN] | 1 | – | – | – | – | – | –
2 | C=C(CC[C@@H](C)[C@H]1[C@@H](O)C[C@@]2(C)[C@@H]3[C@@H](O)C[C@H]4[C@](C)(C(=O)O)[C@@H](O)CC[C@@]45C[C@@]35CC[C@]12C)C(C)C | – | 8 (≈ 15.9 µM) | inactive | > 128 | 16 (≈ 31.8 µM) | 16 (≈ 31.8 µM) | > 128
3 | CC1(C)S[C@@H]2[C@H](NC(=O)Cc3ccccc3)C(=O)N2[C@H]1C(=O)O [PENICILLIN G] | – | 128 (≈ 383 µM) | – | 128 (≈ 383 µM) | 0.06 (≈ 0.179 µM) | 8 (≈ 23.9 µM) | 2 (≈ 5.98 µM)
4 | CC(C)=CCC[C@@H](C)[C@H]1[C@H](O)C[C@@]2(C)[C@@H]3CC[C@H]4[C@](C)(C(=O)O)[C@@H](O)C[C@H](O)[C@@]45C[C@@]35CC[C@]12C | – | 8 (≈ 16.4 µM) | – | 64 (≈ 131 µM) | 32 (≈ 65.5 µM) | 32 (≈ 65.5 µM) | 64 (≈ 131 µM)
5 | CC(C)=CCC[C@@H](C)[C@H]1C[C@H](O)[C@@]2(C)[C@@H]3CC[C@H]4[C@](C)(C(=O)O)[C@@H](O)C[C@H](O)[C@@]45C[C@@]35CC[C@]12C | – | 32 (≈ 65.5 µM) | – | 128 (≈ 262 µM) | 32 (≈ 65.5 µM) | 64 (≈ 131 µM) | > 128
